The subject of series [1] is Escherichia coli. The experiment in a line: Agonist activity at LsrB receptor in LsrF-, LsrG-, luxS-deficient Escherichia coli KX1446 assessed as induction of lsr gene expression at 150 uM after 4.5 to 5 hrs by LacZ reporter gene assay. It counts as functional. A digest of the protocol: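 E. coli KX1446 carrying lsr-lacZ fusion grown in LB; analog diluted from 2 mM stock in 0.01 M H2SO4, final 150 μM, no DPD added. Acid-water and AI-2 controls per series; triplicate independent cultures.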

The test system of series [2] is Escherichia coli. The experiment in a line: Agonist activity at LsrB receptor in LsrF-, LsrG-, luxS-deficient Escherichia coli KX1446 assessed as increase in receptor agonist DPD-induced lsr gene expression at 150 uM after 4.5 to 5 hrs by LacZ reporter gene assay. It counts as functional. Put shortly:
(§1)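 E. coli lsr-lacZ reporter KX1446 in LB with overnight culture aliquot; analogs at final 15 or 150 μM added from 2 mM stocks in 0.01 M H2SO4, with 20 µM DPD present. Acid-water and AI-2 controls.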

The test system of series [3] is Escherichia coli. As to the kind of experiment: Agonist activity at LsrB receptor in LsrF-, LsrG-, luxS-deficient Escherichia coli KX1446 assessed as increase in receptor agonist DPD-induced lsr gene expression at 15 uM after 4.5 to 5 hrs by LacZ reporter gene assay. Format: functional. A digest of the protocol: as §1
Series [4] has as its target Autoinducer 2-binding periplasmic protein LuxP (Vibrio harveyi) (UniProt P54300). The experiment in a line: (§2) Binding affinity to Vibrio harveyi CFP/YFP-tagged LuxP receptor assessed as decrease in FRET ratio. A digest of the protocol: (§3)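 Purified CFP-LuxP-YFP chimera, 12.5 µg ml⁻¹, in 25 mM sodium phosphate pH 8, 35 mM NaCl, 1 mM borate; serially diluted compounds (in 0.01 M H2SO4 water), 2.5 µl into 280 µl reaction. FRET ratio 527/485 nm; lower ratio indicates binding. EC50 from dose series; standard deviations shown.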

Series [5] addresses T1, Autoinducer 2-binding periplasmic protein LuxP (Vibrio harveyi, UniProt P54300). The series is described as §2. Put shortly:
as §3

The target in series [6] is T1, Autoinducer 2-binding periplasmic protein LuxP. The experiment in a line: Agonist activity at Vibrio harveyi MM32 LuxP receptor assessed as induction of bioluminescence after 5 hrs 30 mins. Format: functional. A digest of the protocol: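 MM32 reporter grown in AB medium; compounds serially diluted in 0.01 M H2SO4 water, without added DPD. Light counted as cpm after 5 h 30 min at 30 °C. EC50 from four-parameter sigmoidal fit by non-linear least squares; error bars are standard deviations.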

Series [7] has the same target. The experiment in a line: Antagonist activity at Vibrio harveyi MM32 LuxP receptor assessed as decrease in receptor agonist DPD-induced bioluminescence after 5 hrs 30 mins. Format: functional. Put shortly:
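V. harveyi MM32 in AB medium with 0.1 μM DPD plus serial dilutions of test compound (in 0.01 M H2SO4 water). Luminescence read as cpm after 5 h 30 min at 30 °C; IC50 by four-parameter sigmoidal non-linear least-squares fitting.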

Another series relates to Vibrio harveyi. As to the kind of experiment: Growth inhibition of Vibrio harveyi MM32 at 0.1 mM after 5 hrs. Format: organism-based. Particulars: in vivo, 100 µM.
Series [8] concerns the target T1, Autoinducer 2-binding periplasmic protein LuxP. As to the kind of experiment: Agonist activity at Vibrio harveyi LuxP receptor. It counts as functional.
Series [9] is described as follows: Inhibition of […]-deficient Salmonella Typhimurium Met844 Quorum sensing system by lacZ reporter gene assay. Details: species or system Salmonella enterica subsp. enterica serovar Typhimurium.

Calls of active or inactive are those of the source. The rule behind the calls is not given here.

T1 sequence (P54300 whole entry): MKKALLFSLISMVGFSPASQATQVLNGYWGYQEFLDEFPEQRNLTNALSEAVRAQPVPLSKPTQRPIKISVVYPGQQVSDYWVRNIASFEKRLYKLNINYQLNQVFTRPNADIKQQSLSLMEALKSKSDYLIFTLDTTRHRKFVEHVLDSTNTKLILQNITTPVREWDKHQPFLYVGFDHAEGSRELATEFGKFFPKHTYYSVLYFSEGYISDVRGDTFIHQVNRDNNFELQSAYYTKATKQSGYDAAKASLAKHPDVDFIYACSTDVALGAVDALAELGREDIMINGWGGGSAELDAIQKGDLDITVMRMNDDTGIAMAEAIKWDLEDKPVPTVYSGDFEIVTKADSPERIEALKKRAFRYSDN
Autoinducer 2-binding periplasmic protein LuxP (Vibrio harveyi), sequence (P54300 whole entry): as above

On to `CC(=O)C(=O)[C@H](O)[C@@H](C)O`, for which the result with Escherichia coli [1], in the series on Escherichia coli [2] and in the series on Escherichia coli [3] was inactive. Besides, in series [4], the Activity result is “Dose-dependent effect”. Besides, the results for the EC50 in [5] and in series [6] were 11.6 µM and 19.5 µM, respectively. Also, the 50% inhibitory concentration (IC50) in series [7] was determined as 160 µM. In the series on Vibrio harveyi, the “growth inhibition (GI)” value is reported as “Toxic”.
Regarding `CC(=O)C(=O)[C@@H](O)[C@@H](C)O` (single isomer, unassigned), the outcome in the series with Escherichia coli [1] was inactive. In series [4], the Activity result was “Dose-dependent effect”. Moreover, the results for the EC50 in [5] and in series [6] were 0.14 µM and 0.65 µM, respectively. In the series on Vibrio harveyi, the “growth inhibition (GI)” value is reported as “Toxic”.
`CC(=O)C(=O)[C@@H](O)CO`: the results for the EC50 in series [5] and in [6] were 0.032 µM and 0.076 µM, respectively. For the same molecule, the “growth inhibition (GI)” value with Vibrio harveyi is “Toxic”.
`CC(=O)C(=O)[C@@H](O)[C@H](C)O`: in the series with Escherichia coli [1], the result was inactive. The outcome in the series on Escherichia coli [2] and in the series on Escherichia coli [3] was Active. Further, the Activity entry in series [4] is “Dose-dependent effect”. Moreover, the EC50 came to 1.87 µM in series [5] and 6.21 µM in series [6]. Moreover, in [7], the IC50 was determined as 57.5 µM. Further, in the series with Vibrio harveyi, the “growth inhibition (GI)” value was “Toxic”.
As to `CC(=O)C(=O)[C@H](O)CO`, it took 30 µM to reach a half-maximal effect in [8] (EC50).
As to `CC(=O)C(=O)[C@H](O)[C@H](C)O`, the result with Escherichia coli [1] was inactive. Besides, the Activity entry in [4] was “Dose-dependent effect”. Besides, the EC50 was found to be 10 µM in series [5] and 26.5 µM in series [6]. The “growth inhibition (GI)” value in the series with Vibrio harveyi was “Toxic”.
In series [8], `O=C(C(=O)C(F)(F)F)[C@@H](O)CO` displayed a concentration for a half-maximal effect (EC50) of 30 µM.
In [9], `CCCCCC(=O)C(=O)[C@@H](O)CO` came in with a concentration for half-maximal inhibition (IC50) of 5 µM.

The record behind these values is ChEMBL document CHEMBL1938309, “Stereochemical diversity of AI-2 analogs modulates quorum sensing in Vibrio harveyi and Escherichia coli” (Bioorg Med Chem, 2012).
